ChEMBL document CHEMBL4477183, “Antimicrobial Peptide from the Wild Bee Hylaeus signatus Venom and Its Analogues: Structure-Activity Study and Synergistic Effect with Antibiotics” (J Nat Prod, 2016)
In brackets after ≈: the same amount, converted by molar mass. Non-standard residues stand in square brackets, D forms with d. Residues, ends and D or L forms follow the SMILES beside them.

Columns and labels:
Candida albicans = assay: Antifungal activity against Candida albicans assessed as reduction in fungal growth after 20 hrs by […]; assay type: functional
In short: (§1)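 Broth microdilution in LB (YPG for C. albicans) with 2-fold serial dilutions, final 0.1–100 μM. Mid-log cells grown 3–5 h at 37 °C were added at about 5 × 10^5 cfu/mL, then incubated 20 h at 37 °C with shaking. A540 was read every 15 min to build growth curves. Medium with cells served as growth control; at least three runs in duplicate.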

[1] = test system: Staphylococcus epidermidis; assay: Antimicrobial activity against Staphylococcus epidermidis assessed as reduction in bacterial growth after 20 hrs by broth microdilution assay
Pseudomonas aeruginosa [2] = assay: Antimicrobial activity against Pseudomonas aeruginosa clinical isolates assessed as FIC index in presence of tetracycline after 20 hrs by drop diffusion test; assay type: functional
Micrococcus luteus = assay: Antimicrobial activity against Micrococcus luteus assessed as reduction in bacterial growth after 20 hrs by […]; assay type: functional; in short: as §1
Pseudomonas aeruginosa [3] = assay: Antimicrobial activity against Pseudomonas aeruginosa clinical isolates assessed as FIC index in presence of rifampicin after 20 hrs by drop diffusion test; assay type: functional
Escherichia coli = assay: Antimicrobial activity against Escherichia coli assessed as reduction in bacterial growth after 20 hrs by […]; assay type: functional; in short: as §1
[4] = Hemolytic activity in human type RBC after 1 hr; assay type: ADME, cell-based, Erythrocyte; conditions: red blood cells (erythrocytes), read-out: LC50
In short: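 Peptides at 2.5–400 μM were incubated with a 4% suspension of human erythrocytes in physiological solution for 1 h at 37 °C, then centrifuged at 250g for 5 min; supernatant A540 was read. Saline-treated cells gave 0% lysis and 0.2% Triton X-100 gave 100%. LC50 is the concentration lysing 50% of cells; duplicates in at least two independent experiments.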

Pseudomonas aeruginosa [5] = assay: Antimicrobial activity against Pseudomonas aeruginosa clinical isolates assessed as reduction in bacterial growth after 20 hrs by […]; assay type: functional; in short: as §1
Bacillus subtilis = assay: Antimicrobial activity against Bacillus subtilis assessed as reduction in bacterial growth after 20 hrs by […]; assay type: functional; in short: as §1
Pseudomonas aeruginosa [6] = assay: Antimicrobial activity against Pseudomonas aeruginosa 5482 assessed as reduction in bacterial growth after 20 hrs […]; assay type: functional; conditions: Pseudomonas aeruginosa, 5482, 20 h; in short: as §1
Staphylococcus aureus [7] = assay: Antimicrobial activity against Staphylococcus aureus clinical isolates from Liberec regional hospital assessed as reduction in bacterial growth after 20 hrs by broth microdilution assay
Staphylococcus aureus [8] = assay: Antimicrobial activity against Staphylococcus aureus clinical isolates from university hospital in Motol assessed as reduction in bacterial growth after 20 hrs by drop diffusion test; assay type: functional
Staphylococcus aureus [9] = assay: Antimicrobial activity against Staphylococcus aureus clinical isolates assessed as FIC index in presence of amoxicillin after 20 hrs by drop diffusion test; assay type: functional
Staphylococcus aureus [10] = assay: Antimicrobial activity against Staphylococcus aureus 6271 assessed as reduction in bacterial growth after 20 hrs by broth microdilution assay; conditions: Staphylococcus aureus, 6271, 20 h

Row | Compound | MIC (Candida albicans) [µM] | MIC [1] [µM] | fractional inhibitory concentration index (FICI) (Pseudomonas aeruginosa [2]) | MIC (Micrococcus luteus) [µM] | fractional inhibitory concentration index (FICI) (Pseudomonas aeruginosa [3]) | MIC (Escherichia coli) [µM] | HC50 at 1 h [4] [µM] | MIC (Pseudomonas aeruginosa [5]) [µM] | MIC (Bacillus subtilis) [µM] | MIC (Pseudomonas aeruginosa [6]) [µM] | MIC (Staphylococcus aureus [7]) [µM] | MIC (Staphylococcus aureus [8]) [µM] | fractional inhibitory concentration index (FICI) (Staphylococcus aureus [9]) | MIC (Staphylococcus aureus [10]) [µM]
1 | CC[C@@H](C)[C@@H](NC(=O)CN)C(=O)N[C@H](CC(C)C)C(=O)N[C@H](CO)C(=O)N[C@H](CO)C(=O)N[C@H](CC(C)C)C(=O)N[C@H](CC(C)C)C(=O)N[C@H](CCCCN)C(=O)N[C@H](CCCCN)C(=O)N[C@H](CC(C)C)C(=O)N[C@H](CCCCN)C(=O)N[C@H](CCCCN)C(=O)N[C@@H](C(=O)N[C@@H](C(=O)N[C@H](C)C(=O)N[C@H](CCCCN)C(N)=O)[C@H](C)CC)[C@H](C)CC (H-G[dI][dL][dS][dS][dL][dL][dK][dK][dL][dK][dK][dI][dI][dA][dK]-NH2) | 9 (≈ 15.8 µg/mL) | 3.2 (≈ 5.61 µg/mL) | 0.75 | ≤ 3 | 0.3 | 4.5 (≈ 7.89 µg/mL) | 333 | 9.7 (≈ 17 µg/mL) | ≤ 7 | 4.5 (≈ 7.89 µg/mL) | 2.6 (≈ 4.56 µg/mL) | 6.3 (≈ 11 µg/mL) | 0.63 | 5.7 (≈ 9.99 µg/mL)
2 | CC[C@@H](C)[C@@H](NC(=O)CN)C(=O)N[C@H](CC(C)C)C(=O)N[C@H](CO)C(=O)N[C@H](CO)C(=O)N[C@H](CC(C)C)C(=O)N[C@H](Cc1c[nH]c2ccccc12)C(=O)N[C@H](CCCCN)C(=O)N[C@H](CCCCN)C(=O)N[C@H](CC(C)C)C(=O)N[C@H](CCCCN)C(=O)N[C@H](CCCCN)C(=O)N[C@@H](C(=O)N[C@@H](C(=O)N[C@H](C)C(=O)N[C@H](CCCCN)C(N)=O)[C@H](C)CC)[C@H](C)CC (H-G[dI][dL][dS][dS][dL][dW][dK][dK][dL][dK][dK][dI][dI][dA][dK]-NH2) | 8 (≈ 14.6 µg/mL) | 1.7 (≈ 3.1 µg/mL) | 0.58 | ≤ 3 | 0.29 | 5 (≈ 9.13 µg/mL) | 191 | 8.8 (≈ 16.1 µg/mL) | ≤ 7 | 6.7 (≈ 12.2 µg/mL) | 2.9 (≈ 5.29 µg/mL) | 3.2 (≈ 5.84 µg/mL) | 0.73 | 6.3 (≈ 11.5 µg/mL)
3 | CC[C@@H](C)[C@@H](NC(=O)CN)C(=O)N[C@H](CCSC)C(=O)N[C@H](CO)C(=O)N[C@H](CO)C(=O)N[C@H](CC(C)C)C(=O)N[C@H](CCSC)C(=O)N[C@H](CCCCN)C(=O)N[C@H](CCCCN)C(=O)N[C@H](CC(C)C)C(=O)N[C@H](CCCCN)C(=O)N[C@H](CCCCN)C(=O)N[C@@H](C(=O)N[C@@H](C(=O)N[C@H](C)C(=O)N[C@H](CCCCN)C(N)=O)[C@H](C)CC)[C@H](C)CC (H-G[dI][dM][dS][dS][dL][dM][dK][dK][dL][dK][dK][dI][dI][dA][dK]-NH2) | 8 (≈ 14.3 µg/mL) | 2.2 (≈ 3.93 µg/mL) | 0.67 | ≤ 3 | 0.32 | 6.3 (≈ 11.3 µg/mL) | > 400 | 8.5 (≈ 15.2 µg/mL) | ≤ 7 | 3.2 (≈ 5.72 µg/mL) | 7 (≈ 12.5 µg/mL) | 16 (≈ 28.6 µg/mL) | 0.54 | 13 (≈ 23.2 µg/mL)
4 | CC1(C)S[C@@H]2[C@H](NC(=O)[C@H](N)c3ccc(O)cc3)C(=O)N2[C@H]1C(=O)O [AMOXICILLIN] | – | 35 (≈ 12.8 µg/mL) | – | – | – | 2.7 (≈ 0.987 µg/mL) | – | > 100 | – | > 100 | 35 (≈ 12.8 µg/mL) | 3.5 (≈ 1.28 µg/mL) | – | 17 (≈ 6.21 µg/mL)
5 | H-GILSSLLKKLKKIIAK-NH2 | 10 | 1.8 | 0.54 | ≤ 3 | 0.39 | 8 | 284 | 7.5 | ≤ 7 | 5 | 3.8 | 5 | 0.69 | 16
6 | H-GILSSLLKKLKKWIAK-NH2 | 16 | 1.6 | 0.63 | ≤ 3 | 0.27 | 4 | 115 | 21 | ≤ 7 | 8 | 2.6 | 4 | 0.56 | 8
7 | H-GILSSLLKKWKKIIAK-NH2 | 11 | 2.7 | 0.58 | ≤ 3 | 0.42 | 7.5 | > 400 | 7.1 | ≤ 7 | 5 | 7.8 | 20 | 0.44 | 20
8 | H-GILSSLWKKPKKIIAK-NH2 | > 100 | > 100 | – | 5.8 | – | > 100 | > 400 | > 100 | 49 | 98 | > 100 | > 100 | – | > 100
